Variants at the floor of the assay were thinned out.
B1: tRNA (parent)
chain: GUUCCGUUGGCGUAAUGGUAACGCGUCUCCCUCCUAAGGAGAAGACUGCGGGUUCGAGUCCCGUACGGAACG

Variants of: B1
Experiment: yeast fitness relative to wild type (ratio to wild type); higher = fitter; tRNA-Arg(CCU), competitive growth, 37 C, YPD
Procedure, shortened: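 Variants of the tRNA-Arg(CCU) gene were chemically synthesised with a 3% per-site mutation rate across 69 sites and placed at the native genomic locus in Saccharomyces cerevisiae. Six parallel replicates of the pooled strains were competed in YPD at 37°C for 24 hours, and gene amplicons from the start and end populations were read by 100-nucleotide paired-end sequencing. Darwinian fitness relative to wild type was derived from changes in genotype frequencies. Genotypes required ≥ 100 starting reads, and estimates < 0.5 were set to 0.5.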

**Q.** Which yeast fitness does the source give for GUUCCGUUGGCGUAAUGGUAACGCGUCUCUAUCCUAAGGAGAAGACUGCGGGUGCGAGUCCCGUACGGAACG [C30U C31A U54G] here?
**A.** The yeast fitness was 0.549.

**Q.** For GUUCCGUUGGCGUAAUGGUAACGCGUCUCCCUCCUAAGCAGAAGACUGUGGGUUCGAGUCCCGUACGGAACG [G39C C49U], which yeast fitness is on record?
**A.** The yeast fitness was 0.827.

**Q.** For GUUCCGUUGGCCUAAAGGUAACCCGUCUACCUCCUAAGGAGAAGACUGCGGGUUCGAGUACCGUACGGAACG [G12C U16A G23C C29A C60A], which yeast fitness is on record?
**A.** Its yeast fitness is ≤ 0.5.

**Q.** With GUUCCGUUGGCGUAAUAGUAAGGCGUCUCCGUGCUAAGGAGAAGACUGCGGGUUCGAGUCCCGUACGGAACG [G17A C22G C31G C33G] as the variant, how does the yeast fitness read?
**A.** Its yeast fitness is ≤ 0.5.

**Q.** For GUUUCGUUGACGUAAUGGUAACGCGUCUCUCUCCUAAGGAGAAGACUGGGGGUUCGAGUCCCGUACGAAACG [C4U G10A C30U C49G G68A], which yeast fitness is on record?
**A.** Its yeast fitness is 0.585.

**Q.** Which yeast fitness does the source give for GUUCCGUAGGCGUAAUGGUAACGCGGCUCCCUCCUAAGGAGAAGAGUGCGGGUUCGAGUCCCGUACGGAACG [U8A U26G C46G] here?
**A.** The yeast fitness was ≤ 0.5.

**Q.** For GUUCCGUUGGCGUACUGGUAACGCGACUCCCUCCUAAGGAGAAGACUGCCGGUUCGAGUCCCGUACGGAACG [A15C U26A G50C], which yeast fitness is on record?
**A.** Its yeast fitness is ≤ 0.5.

**Q.** For GUUCCGUUGGGGUAAUGGUAACGCGUCGCCCUCCUAGGGAGAAGACUGCGGGUUCGAGUCCCGUACGGAACG [C11G U28G A37G], which yeast fitness is on record?
**A.** Its yeast fitness is ≤ 0.5.

**Q.** For GUUCCGUUGGCGUAAUGGUAAAGCGCCUCCCUCCUAAGGAGAAGACCGCGGGUUCGGGUCCCGUAAGGAACG [C22A U26C U47C A57G C66A], which yeast fitness is on record?
**A.** The yeast fitness was 0.565.

**Q.** Which yeast fitness does the source give for GUUCCGUUGGCGUAAUGGUAGCGCGUCUCCCUCGUAAGGAGAAGACUGCGGGUUCGAGUCCCGUACGGAACG [A21G C34G] here?
**A.** Its yeast fitness is 0.598.

**Q.** For GUGCCGUUGGCGUAAUGGUAACGCGUCUCCCUCCUAAGGAGAAGACUGAGGGUUCGAGUCCCUUACAGAACG [U3G C49A G63U G67A], which yeast fitness is on record?
**A.** Its yeast fitness is ≤ 0.5.

**Q.** For GUUCCGUUGGCCUAAUGGUAACGGGUCUCCCUCCUAAGGAGAAGACUGGGGGUUCGAGUCCCGUACGGAACG [G12C C24G C49G], which yeast fitness is on record?
**A.** Its yeast fitness is ≤ 0.5.

**Q.** Which yeast fitness does the source give for GUUCCGUUGGCGUAAUGGUUACGCGUCUCCCUCCUAAGGAGCAGACUGCGGGUUCGCGUCCCGUACGGAACG [A20U A42C A57C] here?
**A.** Its yeast fitness is ≤ 0.5.

**Q.** Which yeast fitness does the source give for GUUCAGUUGGCGUAAUGAUAACGCAUCUCCUUCCUAAGGAGAAGACUGCGGGUUCGAGUCCCGUACGGAACG [C5A G18A G25A C31U] here?
**A.** Its yeast fitness is ≤ 0.5.

**Q.** Which yeast fitness does the source give for GUUCCGUUGGCGUAAUCGUAACGCGUCUCCCUCCUAAGGAGAAGACUGCGGGUUCGAGUACCGUACAGAACG [G17C C60A G67A] here?
**A.** Its yeast fitness is ≤ 0.5.

**Q.** With GUUCCGUUGGCGUAAUGGUAACGCGUCUCCCCCCUAAGGAGAAGACUGCGGGUUCGAGUCCCGCACGGAACG [U32C U64C] as the variant, how does the yeast fitness read?
**A.** The yeast fitness was 0.946.

**Q.** With GUUCCGUUGGCGUAAUGGCAAGGAGUCUCCCUCCUAAGCAGAAGUCUGCGGGUUCGAGUCCCGUACGGAACG [U19C C22G C24A G39C A45U] as the variant, how does the yeast fitness read?
**A.** Its yeast fitness is 0.572.

**Q.** With GUUCCGUUGGCGUAGUGGUAACGCGUCUACCUCCUAAGAAGAAGACUGUGGGUUCGAGUCCCGUACGGAACG [A15G C29A G39A C49U] as the variant, how does the yeast fitness read?
**A.** Its yeast fitness is ≤ 0.5.

**Q.** For GUUCCGUUGGCGUAAUGGUAACGUGUCUCCCUCCUAAGGAGAAGACUGCGGGAUCGAGUCCCGUAUGGAUCG [C24U U53A C66U A70U], which yeast fitness is on record?
**A.** The yeast fitness was ≤ 0.5.

**Q.** For GUUCCGCUGGCGUAAUGGUAACGCGUCUUCCUCCUAAGGAGAAGACAGCGGGUUCGAGUCCGGUACGGAACG [U7C C29U U47A C62G], which yeast fitness is on record?
**A.** Its yeast fitness is ≤ 0.5.

**Q.** With GUUCCGUUGGCGUAAUGGUAACGCGUCUCGCUCCUAAGGAGAAGACUGCGGAUUCGAGUCCCGUACGGAACG [C30G G52A] as the variant, how does the yeast fitness read?
**A.** The yeast fitness was 0.605.

**Q.** With GUUCCGUUGGCGUAAUGGUAACGCGUCUCCCUCCUAAGGAGAAGACUGCAGGUACGAGUCCCGUACGGAACG [G50A U54A] as the variant, how does the yeast fitness read?
**A.** Its yeast fitness is 0.705.

**Q.** With GCUCCGUUGGCGUAACGGUAACGCGUGUCCCUCCUAAGGAGAAGACUGCGGGUUCGAGUCCCGUACGGAACG [U2C U16C C27G] as the variant, how does the yeast fitness read?
**A.** The yeast fitness was 0.669.

**Q.** With GUUCCGUAGGCGUAAUGAUAACGCGUCUCGCUCCUAAGGCGAAGACCGCGGGUUCGAGUCCCGUACGGAACG [U8A G18A C30G A40C U47C] as the variant, how does the yeast fitness read?
**A.** Its yeast fitness is ≤ 0.5.

**Q.** With GUUCCGUUGGCGUAAUGGUAACGCAUCUCCCUCCUAAGGAGAAGAAUGCGGCUUCGAGUCCCGUACGGAACG [G25A C46A G52C] as the variant, how does the yeast fitness read?
**A.** Its yeast fitness is 0.615.

**Q.** For GAUCCAUUGGGGUAAUGGUAACGCGUCUCCCUCCUAAGGAGAAGACUGUGGGUUCGACUCCCGUACGGAACG [U2A G6A C11G C49U G58C], which yeast fitness is on record?
**A.** The yeast fitness was ≤ 0.5.

**Q.** For GUUGCGUUGGCGUAAUGGCAAGGCGUCUCCCUCCUAAGGAGAAGACUGCAGGUUCGCGUCCCGUACGGAACG [C4G U19C C22G G50A A57C], which yeast fitness is on record?
**A.** The yeast fitness was ≤ 0.5.

**Q.** For GUUCGGUUGGCGUAAUGGUGACGCGUCUCCCUCCUAAGGAGAAGACUGCGGGAUCGAGUCCCGUACAGAACG [C5G A20G U53A G67A], which yeast fitness is on record?
**A.** Its yeast fitness is ≤ 0.5.

**Q.** With GUUGCGUUGGCGUAAUGGUAACGCGUCUCUCUCCUAAGGAAAAGACUGCGGGUUCGAGUCCCGUACGGAACG [C4G C30U G41A] as the variant, how does the yeast fitness read?
**A.** The yeast fitness was 0.532.

**Q.** For GUUCCGUUGCGGUAAUGGUAACGCGUCUCCCUCCUAAGGAGAAGUCUGCGGGUUCGAGUCCCGUACGGAACG [G10C C11G A45U], which yeast fitness is on record?
**A.** The yeast fitness was ≤ 0.5.

**Q.** Which yeast fitness does the source give for GUUCCGUUGGCGUAAUGGUAACGCGUCUCCUUACUAAGGAGAAGACUGCAGGUUCGAGUCCCGUGCGGAACG [C31U C33A G50A A65G] here?
**A.** The yeast fitness was ≤ 0.5.

**Q.** Which yeast fitness does the source give for GUUCCGUUGGCGUAAUGGUAACGCGUCGCCCUCCUAAGGAGAAGACUGCGGAUUCGAGUCCCGUACGGAACG [U28G G52A] here?
**A.** The yeast fitness was 0.681.

**Q.** Which yeast fitness does the source give for GUCCCGUUGGCGUCAUGGUAACGCGUCUCCCUCCUAAGGAGAAGCCUGCGGGUUCGAGUGCCGUACGGAACG [U3C A14C A45C C60G] here?
**A.** Its yeast fitness is 0.591.

**Q.** For GUUCCGUUGGCGUAAUGGUAACGGGUCUCCCUCCUAAGGAGAAGACUGCGGGUUUGAGUCCCGAACGGAACG [C24G C55U U64A], which yeast fitness is on record?
**A.** The yeast fitness was 0.674.

**Q.** For GUACCGUUGGCGUAAUGGUAACGCGUCUGCCUCCUAAAGAGAAGACUGCGGGUUCGAGUCCGGUACGGAACG [U3A C29G G38A C62G], which yeast fitness is on record?
**A.** The yeast fitness was ≤ 0.5.

**Q.** Which yeast fitness does the source give for GGUCCGUUGGCGUAAUGGUAACGCGUUUCCCUCCUAAGGGGAAGACUACGGGUUCGAGUCCCGUACGGAACG [U2G C27U A40G G48A] here?
**A.** The yeast fitness was 0.576.

**Q.** For GUUCCGUUGGCGUAGUGGUAACGCGUCUCCCUCCUGAGGAAAAGACUGCGGAUUCGAGUCCCGUACGGAACG [A15G A36G G41A G52A], which yeast fitness is on record?
**A.** Its yeast fitness is ≤ 0.5.

**Q.** Which yeast fitness does the source give for GUUCCGUUGGCGUGAUGGUAACGCGUCUCCCUCAUAACGAGAAGACUACGGGUUCGAGUCCCGUACGGCACG [A14G C34A G38C G48A A69C] here?
**A.** The yeast fitness was ≤ 0.5.
